Results reported in ChEMBL document CHEMBL4699498 (J Med Chem, 2020).
The source made the active and inactive calls. No cut-off for these calls is given here.

Assays:
MDA-MB-436 = assay: Antiproliferative activity against human MDA-MB-436 cells assessed as cell growth inhibition incubated for 7 days by CCK-8 assay; type: functional, cell-based; details: MDA-MB-436, 168 h
Outline: (§1)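 Cells were sub-cultured at least twice and seeded for 24 h before dosing. Compounds came from 10 mM DMSO stocks, given as 10 points of 3-fold serial dilution starting at 10-20 μM. Incubation was about 7 days (Capan-1 13 days) at 37 °C, 5% CO2. Read-out was CCK-8 absorbance at 450 nm, as % growth versus DMSO wells (duplicate wells). IC50 was fitted by nonlinear regression; three independent experiments.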

CAPAN-1 = assay: Antiproliferative activity against human CAPAN-1 cells assessed as cell growth inhibition incubated for 13 days by CCK-8 assay; type: functional, cell-based; details: CAPAN-1, 312 h; outline: as §1
[1] = target: T1, Protein cereblon/Poly [ADP-ribose] polymerase 1 (Homo sapiens, UniProt P09874+Q96SW2); assay: Protac activity at CRBN/PARP1 in human MDA-MB-436 cells assessed as induction of PARP1 degradation at 10 nM incubated for 24 hrs by Western blot analysis relative to control; type: cell-based
Outline: (§2)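 MDA-MB-436 cells (RPMI-1640, 10% FBS) seeded 24 h, then exposed to compound at 1, 10, 100 and 1000 nM for 24 h. Lysates in RIPA with protease inhibitors, 20-30 µg protein by SDS-PAGE, PARP1 immunoblot with β-tubulin loading control; PARP1/β-tubulin ratio normalized to DMSO control set at 100.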

[2] = target: T1, Protein cereblon/Poly [ADP-ribose] polymerase 1; assay: Protac activity at CRBN/PARP1 in human MDA-MB-436 cells assessed as induction of PARP1 degradation at 100 nM incubated for 24 hrs by Western blot analysis relative to control; type: cell-based; outline: as §2
[3] = target: T1, Protein cereblon/Poly [ADP-ribose] polymerase 1; assay: Protac activity at CRBN/PARP1 in human MDA-MB-436 cells assessed as induction of PARP1 degradation at 1 uM incubated for 24 hrs by Western blot analysis relative to control; type: cell-based; outline: as §2
[4] = target: von Hippel-Lindau disease tumor suppressor/Poly [ADP-ribose] polymerase 1 (Homo sapiens) (UniProt P09874+P40337); assay: Protac activity at VHL/PARP1 in human MDA-MB-436 cells assessed as reduction in PARP1 protein level at 1 uM incubated for 24 hrs by western blot analysis; type: cell-based
SW-620 = assay: Antitumor activity against SW-620 cells xenografted in Balb/c mouse assessed as tumor growth suppression at 50 mg/kg, po administered once daily for 5 days; type: functional, organism-based; details: time 5.0 day
Outline: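 Male BALB/c nude mice carried SW620 xenografts (6×10^6 cells s.c.), randomized at ~150 mm³ (6 per group). TMZ 50 mg/kg was given orally once daily on days 0-4, 45 min after the partner drug. Partners were 5 or 10 mg/kg intraperitoneally or 10 mg/kg by oral gavage, daily for 5 days. Vehicle was 5% DMSO/20% PEG400/10% Cremophor EL/65% saline. Tumor volume and body weight were recorded 2-3 times weekly.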

[5] = Acute toxicity in Balb/c mouse xenografted with SW-620 cells assessed as mean weight loss at 50 mg/kg, po qd administered for 5 days measured on day 6 relative to control; type: organism-based; details: in vivo, 144 h, time 6 day
[6] = target: T1, Protein cereblon/Poly [ADP-ribose] polymerase 1; assay: Protac activity at CRBN/PARP1 in human MDA-MB-436 cells assessed as induction of PARP1 degradation at 1 to 1000 nM incubated for 24 hrs by Western blot analysis; type: cell-based; details: dose nM 1-1000, time 24.0 hrs
Outline: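 PARP1 immunoblot of MDA-MB-436 lysates after 24 h exposure at 1, 10, 100 and 1000 nM; RIPA lysis, 20-30 µg protein per lane, β-tubulin as loading control, band density normalized to DMSO control.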

[7] = target: T1, Protein cereblon/Poly [ADP-ribose] polymerase 1; assay: Protac activity at CRBN/PARP1 in human Capan1 cells assessed as induction of PARP1 degradation at 1 to 1000 nM incubated for 24 hrs by Western blot analysis; type: cell-based; details: CAPAN-1, dose nM 1-1000, time 24.0 hrs
Outline: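 Capan-1 cells were treated 24 h (1-1000 nM, or a wider dose range for DC50). Lysis was in RIPA buffer with protease inhibitors, and 20-30 μg protein was blotted. PARP1 was normalized to β-tubulin and to DMSO control, quantified by densitometry. DC50 came from two independent experiments.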

[8] = target: Poly [ADP-ribose] polymerase 1 (Homo sapiens, UniProt P09874); assay: Inhibition of recombinant human C-terminal His-tagged PARP1 expressed in Sf9 insect cells preincubated for 20 mins in presence of activated DNA followed by […] addition and further incubated for 2 hrs by chemiluminescence assay
[9] = target: T1, Protein cereblon/Poly [ADP-ribose] polymerase 1; assay: Protac activity at CRBN/PARP1 in human MDA-MB-436 cells assessed as reduction in PARP1 protein level at 0.01 to 10 uM incubated for 12 hrs by western blot analysis; type: cell-based; details: dose microM 0.01-10, time 12.0 hrs
Outline: (§3)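 MDA-MB-436 or SW620 cells dosed at 1, 10, 100, 1000 nM and 10 µM for 12 h; PARP1 assessed by western blot of RIPA lysates (20-30 µg protein), β-tubulin as loading control.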

[10] = target: T1, Protein cereblon/Poly [ADP-ribose] polymerase 1; assay: Protac activity at CRBN/PARP1 in human SW620 cells assessed as reduction in PARP1 protein level at 0.01 to 10 uM incubated for 12 hrs by western blot analysis; type: cell-based; details: SW-620, dose microM 0.01-10, time 12.0 hrs; outline: as §3

Chain of von Hippel-Lindau disease tumor suppressor/Poly [ADP-ribose] polymerase 1 (Homo sapiens) (P09874 whole entry, looked up): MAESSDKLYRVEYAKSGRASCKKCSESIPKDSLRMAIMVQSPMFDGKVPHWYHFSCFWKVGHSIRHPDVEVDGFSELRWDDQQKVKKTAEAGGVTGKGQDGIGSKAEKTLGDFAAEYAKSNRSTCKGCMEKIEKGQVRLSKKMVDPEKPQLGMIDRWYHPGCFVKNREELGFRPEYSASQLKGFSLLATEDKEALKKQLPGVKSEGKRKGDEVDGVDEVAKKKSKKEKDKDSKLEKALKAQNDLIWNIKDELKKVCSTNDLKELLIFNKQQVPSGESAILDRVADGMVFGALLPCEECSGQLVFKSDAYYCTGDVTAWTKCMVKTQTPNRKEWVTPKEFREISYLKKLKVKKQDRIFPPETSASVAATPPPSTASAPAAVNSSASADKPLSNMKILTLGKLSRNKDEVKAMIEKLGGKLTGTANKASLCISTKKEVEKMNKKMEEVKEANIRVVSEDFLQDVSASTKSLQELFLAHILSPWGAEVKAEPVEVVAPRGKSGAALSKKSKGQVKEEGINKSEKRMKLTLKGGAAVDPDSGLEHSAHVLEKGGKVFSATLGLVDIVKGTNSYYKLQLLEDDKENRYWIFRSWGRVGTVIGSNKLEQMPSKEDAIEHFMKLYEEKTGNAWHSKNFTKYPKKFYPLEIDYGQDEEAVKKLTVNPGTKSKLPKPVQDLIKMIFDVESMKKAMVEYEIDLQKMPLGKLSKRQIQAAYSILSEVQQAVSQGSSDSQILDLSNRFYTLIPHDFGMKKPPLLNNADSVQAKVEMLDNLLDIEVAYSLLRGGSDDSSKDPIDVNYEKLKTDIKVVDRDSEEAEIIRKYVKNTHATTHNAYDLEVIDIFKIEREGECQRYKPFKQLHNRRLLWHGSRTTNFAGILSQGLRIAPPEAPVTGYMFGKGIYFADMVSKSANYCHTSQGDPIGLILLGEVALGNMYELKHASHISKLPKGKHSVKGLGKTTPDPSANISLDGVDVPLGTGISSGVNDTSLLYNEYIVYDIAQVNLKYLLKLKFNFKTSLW
Chain of von Hippel-Lindau disease tumor suppressor/Poly [ADP-ribose] polymerase 1 (Homo sapiens) (P40337 whole entry, looked up): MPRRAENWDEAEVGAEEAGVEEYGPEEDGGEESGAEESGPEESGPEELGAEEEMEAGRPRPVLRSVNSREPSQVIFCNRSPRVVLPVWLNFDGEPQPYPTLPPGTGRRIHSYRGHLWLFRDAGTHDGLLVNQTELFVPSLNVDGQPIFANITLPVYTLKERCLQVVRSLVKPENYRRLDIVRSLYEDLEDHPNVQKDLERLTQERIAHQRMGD
T1 sequence (P09874 2-1014 limits assumed): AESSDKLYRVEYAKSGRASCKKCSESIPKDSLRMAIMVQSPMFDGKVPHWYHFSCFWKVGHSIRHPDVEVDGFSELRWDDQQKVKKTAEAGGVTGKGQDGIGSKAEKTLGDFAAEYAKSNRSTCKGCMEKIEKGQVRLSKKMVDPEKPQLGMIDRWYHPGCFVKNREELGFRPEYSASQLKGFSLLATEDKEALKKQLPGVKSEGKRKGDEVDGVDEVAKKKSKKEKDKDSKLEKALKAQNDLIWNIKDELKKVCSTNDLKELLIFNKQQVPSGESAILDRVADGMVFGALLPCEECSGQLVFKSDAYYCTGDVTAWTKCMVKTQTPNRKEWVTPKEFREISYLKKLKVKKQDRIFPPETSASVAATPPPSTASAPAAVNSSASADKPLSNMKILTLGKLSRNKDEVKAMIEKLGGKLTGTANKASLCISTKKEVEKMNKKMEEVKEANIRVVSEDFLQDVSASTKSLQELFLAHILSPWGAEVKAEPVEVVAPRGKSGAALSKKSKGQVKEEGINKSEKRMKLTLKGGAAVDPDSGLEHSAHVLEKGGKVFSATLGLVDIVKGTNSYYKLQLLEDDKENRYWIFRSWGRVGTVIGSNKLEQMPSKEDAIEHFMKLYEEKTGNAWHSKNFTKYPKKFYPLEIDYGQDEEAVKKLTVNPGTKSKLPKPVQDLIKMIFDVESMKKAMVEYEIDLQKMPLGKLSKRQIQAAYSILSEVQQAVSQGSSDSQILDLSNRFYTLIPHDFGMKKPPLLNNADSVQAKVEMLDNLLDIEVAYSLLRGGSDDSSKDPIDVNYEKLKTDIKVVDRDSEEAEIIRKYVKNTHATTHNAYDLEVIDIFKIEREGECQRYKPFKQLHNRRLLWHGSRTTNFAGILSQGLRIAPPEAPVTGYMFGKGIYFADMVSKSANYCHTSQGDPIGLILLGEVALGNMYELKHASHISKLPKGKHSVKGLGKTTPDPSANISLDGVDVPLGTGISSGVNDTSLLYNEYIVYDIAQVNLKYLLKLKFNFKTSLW
T1 sequence (Q96SW2 whole entry partner): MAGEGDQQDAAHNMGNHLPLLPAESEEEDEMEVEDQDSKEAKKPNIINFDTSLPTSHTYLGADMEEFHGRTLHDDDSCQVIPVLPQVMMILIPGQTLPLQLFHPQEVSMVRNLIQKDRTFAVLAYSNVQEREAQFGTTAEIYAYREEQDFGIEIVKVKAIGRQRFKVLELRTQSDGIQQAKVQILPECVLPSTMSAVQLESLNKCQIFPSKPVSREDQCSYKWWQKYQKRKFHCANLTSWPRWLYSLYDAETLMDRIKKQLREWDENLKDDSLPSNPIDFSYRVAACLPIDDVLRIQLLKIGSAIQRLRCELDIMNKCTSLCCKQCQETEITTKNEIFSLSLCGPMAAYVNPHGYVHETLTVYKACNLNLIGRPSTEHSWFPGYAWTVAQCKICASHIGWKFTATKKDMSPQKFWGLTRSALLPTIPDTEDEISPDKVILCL
Chain of Poly [ADP-ribose] polymerase 1 (P09874 whole entry): as the sequence (P09874 whole entry, looked up) above

SMILES	IC50 (MDA-MB-436) [nM]	IC50 (CAPAN-1) [nM]	further results
O=C(CCCCCCC(=O)N1CCN(C(=O)c2cc(Cc3n[nH]c(=O)c4ccccc34)ccc2F)CC1)NCCNc1cccc2c1C(=O)N(C1CCC(=O)NC1=O)C2=O (stereo unspecified)	830	4100	
O=C(CCCCCCCCCCC(=O)N1CCN(C(=O)c2cc(Cc3n[nH]c(=O)c4ccccc34)ccc2F)CC1)NCCOCCNc1cccc2c1C(=O)N(C1CCC(=O)NC1=O)C2=O (stereo unspecified)	47	120	
O=C(CCCCCNC(=O)CNc1cccc2c1C(=O)N(C1CCC(=O)NC1=O)C2=O)NCCCCCC(=O)N1CCN(C(=O)c2cc(Cc3n[nH]c(=O)c4ccccc34)ccc2F)CC1 (stereo unspecified)	1700	2200	
O=C(CCCNC(=O)COc1cccc2c1C(=O)N(C1CCC(=O)NC1=O)C2=O)NCCCCCC(=O)N1CCN(C(=O)c2cc(Cc3n[nH]c(=O)c4ccccc34)ccc2F)CC1 (stereo unspecified)	1200	3100	
O=C(CCCCCCCCCCC(=O)N1CCN(C(=O)c2cc(Cc3n[nH]c(=O)c4ccccc34)ccc2F)CC1)NCCCCNc1cccc2c1C(=O)N(C1CCC(=O)NC1=O)C2=O (stereo unspecified)	39	131	Activity [1]: 70%; Activity [2]: 90.5%; Activity [3]: 45%
O=C(CCCCCCCCCCC(=O)N1CCN(C(=O)c2cc(Cc3n[nH]c(=O)c4ccccc34)ccc2F)CC1)NCCCCCCNc1cccc2c1C(=O)N(C1CCC(=O)NC1=O)C2=O (stereo unspecified)	42	110	
O=C(CCCCCCCCCCCC(=O)N1CCN(C(=O)c2cc(Cc3n[nH]c(=O)c4ccccc34)ccc2F)CC1)NCCNc1cccc2c1C(=O)N(C1CCC(=O)NC1=O)C2=O (stereo unspecified)	21	87	
O=C(CCCCCCCCC(=O)N1CCN(C(=O)c2cc(Cc3n[nH]c(=O)c4ccccc34)ccc2F)CC1)NCCNc1cccc2c1C(=O)N(C1CCC(=O)NC1=O)C2=O (stereo unspecified)	123	495	
O=C(CCCCCCCCCCC(=O)N1CCN(C(=O)c2cc(Cc3n[nH]c(=O)c4ccccc34)ccc2F)CC1)NCCNc1cccc2c1CN(C1CCC(=O)NC1=O)C2=O (stereo unspecified)	92	194	
Cc1ncsc1-c1ccc(CNC(=O)[C@@H]2C[C@@H](O)CN2C(=O)[C@@H](NC(=O)CCCCCCCCCCC(=O)N2CCN(C(=O)c3cc(Cc4n[nH]c(=O)c5ccccc45)ccc3F)CC2)C(C)(C)C)cc1	54	87	Activity [4]: inactive
O=C(CCCCCNC(=O)COc1cccc2c1C(=O)N(C1CCC(=O)NC1=O)C2=O)NCCCC(=O)N1CCN(C(=O)c2cc(Cc3n[nH]c(=O)c4ccccc34)ccc2F)CC1 (stereo unspecified)	1900	8700	
Cn1nnc2c(C(N)=O)ncn2c1=O [TEMOZOLOMIDE]			Activity (SW-620): Active; Activity [5]: 9%
O=C(COc1cccc2c1C(=O)N(C1CCC(=O)NC1=O)C2=O)NCCCCCC(=O)N1CCN(C(=O)c2cc(Cc3n[nH]c(=O)c4ccccc34)ccc2F)CC1 (stereo unspecified)	9400	> 10000	
O=C(CCCNC(=O)CNc1cccc2c1C(=O)N(C1CCC(=O)NC1=O)C2=O)NCCCCCC(=O)N1CCN(C(=O)c2cc(Cc3n[nH]c(=O)c4ccccc34)ccc2F)CC1 (stereo unspecified)	2200	7100	
O=C(CCCCCCCCCCC(=O)N1CCN(C(=O)c2cc(Cc3n[nH]c(=O)c4ccccc34)ccc2F)CC1)NCCNc1ccc2c(c1)C(=O)N(C1CCC(=O)NC1=O)C2=O (stereo unspecified)	35	159	
CN1C(=O)CCC(N2C(=O)c3cccc(NCCNC(=O)CCCCCCCCCCC(=O)N4CCN(C(=O)c5cc(Cc6n[nH]c(=O)c7ccccc67)ccc5F)CC4)c3C2=O)C1=O (stereo unspecified)			Activity [6]: inactive; Activity [7]: inactive; IC50 [8]: 2.64 nM
O=C(CCCCCCCCCCC(=O)N1CCN(C(=O)c2cc(Cc3n[nH]c(=O)c4ccccc34)ccc2F)CC1)NCCOCCOCCNc1cccc2c1C(=O)N(C1CCC(=O)NC1=O)C2=O (stereo unspecified)	64	134	
O=C(COc1cccc2c1C(=O)N(C1CCC(=O)NC1=O)C2=O)NCCCC(=O)N1CCN(C(=O)c2cc(Cc3n[nH]c(=O)c4ccccc34)ccc2F)CC1 (stereo unspecified)	> 10000	> 10000	
O=C(CCCCCCCCCCC(=O)N1CCN(C(=O)c2cc(Cc3n[nH]c(=O)c4ccccc34)ccc2F)CC1)NCCCOCCOCCOCCCNc1cccc2c1C(=O)N(C1CCC(=O)NC1=O)C2=O (stereo unspecified)	65	154	
O=C(CCCCCCCCCC(=O)N1CCN(C(=O)c2cc(Cc3n[nH]c(=O)c4ccccc34)ccc2F)CC1)NCCNc1cccc2c1C(=O)N(C1CCC(=O)NC1=O)C2=O (stereo unspecified)	29	264	
O=C(CCCCCNC(=O)COc1cccc2c1C(=O)N(C1CCC(=O)NC1=O)C2=O)NCCCCCC(=O)N1CCN(C(=O)c2cc(Cc3n[nH]c(=O)c4ccccc34)ccc2F)CC1 (stereo unspecified)	950	1500	
O=C(CCCNC(=O)COc1cccc2c1C(=O)N(C1CCC(=O)NC1=O)C2=O)NCCCC(=O)N1CCN(C(=O)c2cc(Cc3n[nH]c(=O)c4ccccc34)ccc2F)CC1 (stereo unspecified)	5300	> 10000	
Cc1ncsc1-c1ccc(CNC(=O)[C@@H]2C[C@@H](O)CN2C(=O)[C@@H](NC(=O)CNC(=O)CCCCCCCCCCC(=O)N2CCN(C(=O)c3cc(Cc4n[nH]c(=O)c5ccccc45)ccc3F)CC2)C(C)(C)C)cc1	1200	1600	Activity [4]: inactive
Cc1ncsc1-c1ccc(CNC(=O)[C@@H]2C[C@@H](O)CN2C(=O)[C@@H](NC(=O)CCCNC(=O)CCCCCCCCCCC(=O)N2CCN(C(=O)c3cc(Cc4n[nH]c(=O)c5ccccc45)ccc3F)CC2)C(C)(C)C)cc1	680	870	Activity [4]: inactive
O=C(CCCCCCCCCCCCC(=O)N1CCN(C(=O)c2cc(Cc3n[nH]c(=O)c4ccccc34)ccc2F)CC1)NCCNc1cccc2c1C(=O)N(C1CCC(=O)NC1=O)C2=O (stereo unspecified)	25	118	
Cc1ncsc1-c1ccc(CNC(=O)[C@@H]2C[C@@H](O)CN2C(=O)[C@@H](NC(=O)CCCCCNC(=O)CCCCCCCCCCC(=O)N2CCN(C(=O)c3cc(Cc4n[nH]c(=O)c5ccccc45)ccc3F)CC2)C(C)(C)C)cc1	120	170	Activity [4]: inactive
O=C(CCCCC(=O)N1CCN(C(=O)c2cc(Cc3n[nH]c(=O)c4ccccc34)ccc2F)CC1)NCCNc1cccc2c1C(=O)N(C1CCC(=O)NC1=O)C2=O (stereo unspecified)	> 10000	> 10000	
CN(CCOCCOCCOCCOCCOCCOCCNc1cccc2c1C(=O)N(C1CCC(=O)NC1=O)C2=O)Cc1ccc(-c2[nH]c3cc(F)cc4c3c2CCNC4=O)cc1 (stereo unspecified)	710	950	Activity [9]: Active; Activity [10]: Active
